Fh CTSL1 inh – Fasciola hepatica cathepsin L1 inhibitors, primary screen, counter-screen for PFM18AAP inhibitor project, biochemical, QFRET, fluorogenic peptide substrate; inhibition, % at 5.96 µM; 300,000 compounds, 0.49% hits; AID 1906, 2009; recombinant F. hepatica cathepsin L1, Z-Leu-Arg-MCA fluorescence;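 active means inhibition above the mean of all tested compounds plus 3 SD, set per screening campaign, cut at about 17% in these data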;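 further: 0% = plate median of test compound wells and 100% = 1 µM Z-Phe-Ala-diazomethylketone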
Apaf1 inhib – inhibitors of human Apaf-1 apoptosome, primary screen, biochemical, DEVD-Rh110 fluorescence, uHTS; inhibition, % at 20 µM; 330,000 compounds, 0.71% hits; Apoptotic protease-activating factor 1 (Homo sapiens), O14727; reconstituted apoptosome caspase-3 activity; AID 489030, 2010; active means inhibition of at least 40% at 20 µM;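 further: plate controls were DMSO wells for no effect and DEVD-CHO caspase inhibitor wells for full effect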
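Material: cell-free apoptosome with Apaf-1, procaspase-3 and caspase-9; Buffer or medium: Hepes pH 7.5 with detergent and BSA; Reagent: cytochrome c trigger plus (Z-DEVD)2-Rh110 caspase-3 substrate; Times: compound with Apaf-1, dATP, procaspase-3 30 min, then 50 min reaction, room temperature; Technique: Rh110 fluorescence intensity.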
PAD4 FP inh – human PAD4 inhibitors, primary screen, biochemical, fluorescence polarization, 1536-well format. inhibition, % at 6.36 µM. Protein-arginine deiminase type-4 (Homo sapiens), Q9UM07. 330,000 compounds, 0.41% hits. recombinant PAD4, RCA probe fluorescence polarization;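 active means percent inhibition above a cutoff equal to the mean of all tested compounds plus 3 SD, cut at about 15% in these data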;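 further: 0% = PAD4 with RCA probe and DMSO and 100% = probe without PAD4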
GSTO1 inh – inhibitors of recombinant GSTO1, primary screen, counter-screen for RBBP9 inhibitor project, biochemical, fluorescence polarization; Glutathione S-transferase omega-1 (Homo sapiens), P78417; activity-based probe fluorescence polarization; inhibition, % at 5.96 µM; 300,000 compounds, 1.1% hits;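 active means inhibition above the campaign mean inhibition plus 3 SD, cut at about 35% in these data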;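 further: 0% = GSTO1-1 with DMSO and 100% = wells lacking GSTO1-1 enzyme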
Target sequence (P78417 whole entry, looked up): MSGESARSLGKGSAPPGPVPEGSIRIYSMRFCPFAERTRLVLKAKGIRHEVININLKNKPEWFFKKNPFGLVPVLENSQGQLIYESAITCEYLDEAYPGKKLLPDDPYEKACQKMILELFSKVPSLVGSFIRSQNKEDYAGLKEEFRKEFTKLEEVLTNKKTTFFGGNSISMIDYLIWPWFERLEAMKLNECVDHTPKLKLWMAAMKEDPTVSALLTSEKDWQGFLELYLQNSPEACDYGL
TDP2 absorb – human TDP2 enzyme inhibitors, primary screen, biochemical, epi absorbance, recombinant enzyme; AID 720702, 2013; T5PNP hydrolysis, p-nitrophenol absorbance 415 nm; Tyrosyl-DNA phosphodiesterase 2 (Homo sapiens), O95551; inhibition, % at 12.8 µM; 370,000 compounds, 0.34% hits;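 active means inhibition above the mean of all tested compounds plus 3 SD, set per campaign, cut at about 25% in these data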;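 further: 0% = DMSO with enzyme and 100% = buffer with substrate but no TDP2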
Target sequence (O95551 whole entry, looked up): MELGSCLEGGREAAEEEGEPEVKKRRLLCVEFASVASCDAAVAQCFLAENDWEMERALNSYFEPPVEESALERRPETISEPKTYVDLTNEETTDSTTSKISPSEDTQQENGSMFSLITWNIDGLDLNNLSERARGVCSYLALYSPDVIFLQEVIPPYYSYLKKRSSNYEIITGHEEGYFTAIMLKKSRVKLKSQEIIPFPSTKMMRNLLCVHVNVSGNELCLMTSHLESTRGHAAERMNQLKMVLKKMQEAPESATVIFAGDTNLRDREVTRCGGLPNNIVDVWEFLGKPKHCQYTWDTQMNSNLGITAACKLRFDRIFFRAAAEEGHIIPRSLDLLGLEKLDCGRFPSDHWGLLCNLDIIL
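System: recombinant human TDP2 / Amount: 120 nM TDP2 per well / Also added: 5 mM T5PNP chromogenic substrate / Doses: 12.8 µM single point, 1% DMSO / Incubation: 2 h at 37 °C / Detection: p-Nitrophenol epi absorbance / Evaluation: % inhibition relative to enzyme-containing and enzyme-free wells / Repeats: singlicate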
PAD4 confirm – human PAD4 inhibitors, confirmation, biochemical, fluorescence polarization; shares compounds with PAD4 FP inh; recombinant PAD4, RCA probe fluorescence polarization; inhibition, % at 6.36 µM; 1,200 compounds, 28% hits;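 active means mean inhibition across replicates above the hit cutoff set by the earlier primary screen, cut at about 15% in these data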;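 further: inhibitors block active-site labeling by the probe so polarization falls; 0% = PAD4 with probe and DMSO and 100% = probe without PAD4 enzyme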
Active calls of the source: *; . = no result given. Rows were chosen to be rich in hits. Some 1.8% of all compounds tested hit in one or more screens of this group.

SMILES	Fh CTSL1 inh	Apaf1 inhib	PAD4 FP inh	GSTO1 inh	TDP2 absorb	PAD4 confirm
CC(=O)Nc1cccc(-c2cc(C(C)=O)c3n(c2=O)CCC3)c1	.	.	.	.	13.9	.
COc1ccc(OC)c(N/C(C)=C/C(=O)c2ccncc2)c1	1.5	8.9	23.2*	2.3	11.2	-4.5
COCCCNC(=O)c1c(N)n(-c2ccc(S(N)(=O)=O)cc2)c2nc3ccccc3nc12	1.6	19.3	-6.2	0.8	0.9	.
CCN(CC)CCCN=Cc1c(O)n(Cc2ccccc2)c(=O)c2ccccc12	1.1	4.0	1.0	2.2	1.6	.
Fc1ccccc1-c1cc2ccccc2cn1	.	19.7	15.4*	.	-8.2	12.3
CCC(C#Cc1ccccc1)NCc1ccc(OC)cc1OC (stereo not given)	.	.	.	.	-16.4	.
Cc1ccc(F)c(NC(=S)Nc2cccc3ccccc23)c1	4.1	78.2*	18.2*	-0.7	-3.6	4.2
O=C(Nc1ccc(S(=O)(=O)Nc2ncccn2)cc1)c1ccc2ncsc2c1	-2.4	-15.8	17.9*	-5.9	-3.0	9.5
COc1ccc(CCn2c(C)cc(C(=O)CSc3nc(N)cc(=O)[nH]3)c2C)cc1	0.5	10.3	30.5*	-14.2	10.4	9.2
CCOc1cc(/C=C2/N=C(c3ccc4c(c3)OCO4)OC2=O)ccc1OC(C)=O	.	-4.0	3.2	.	0.0	.
Cc1ccc(NS(=O)(=O)c2cccc(C(=O)N3CCCCCCC3)c2)cc1	2.9	19.4	-2.4	4.3	-10.6	.
C[C@@H]1CN(c2ccc(N3CCNC[C@@H]3C)cc2C#N)CCN1Cc1ccccc1	.	.	.	.	-3.3	.
CCN(CC)S(=O)(=O)c1ccc(Cl)c(C(=O)Nc2nncs2)c1	3.4	-5.5	-5.9	2.6	5.5	.
Clc1ccc(-n2nnnc2Sc2ncnc3sccc23)cc1	-0.4	0.2	20.6*	-17.5	1.5	21.0*
Fc1ccc(-n2ncc3c(SCc4cccnc4)ncnc32)cc1	1.6	-2.4	18.4*	-3.9	12.7	7.3
COc1cccc(/C=C2\CC3(OC(=O)C4CCCC4)CCCN2C3)c1 (stereo not given)	.	.	.	.	-2.0	.
O=C(NCCCNC(=O)c1ccccc1F)c1ccco1	-1.7	6.5	36.6*	1.6	4.3	0.3
C=CCN1C(=O)[C@H](CC(=O)NCCCCc2ccccc2)[C@@]2(C(=O)OCC)CCCC=C12	.	.	.	.	5.2	.
OCc1ccccc1SSc1ccccc1CO	-5.8	-0.1	47.9*	20.8	-4.5	41.5*
CCCC[n+]1ccn(-c2nc3ccccc3nc2[N-]S(=O)(=O)c2ccccc2)c1	2.4	-20.1	-0.3	13.4	7.3	.
COc1ccc(NC(=O)NC(C(F)(F)F)C(F)(F)F)cc1	-0.5	-8.4	14.8*	4.3	-3.7	2.7
NC(=S)NNc1cccc2cccnc12	2.7	76.3*	29.4*	62.2*	15.3	5.0
O=S(c1ccc2ccccc2c1)c1cnns1 (stereo not given)	4.2	-0.3	18.8*	29.4	0.2	18.6*
O=C(COC(=O)c1ccc(S(=O)(=O)C(F)F)cc1)Nc1ccccc1C(=O)NC1CC1	.	-2.1	14.8*	.	1.9	4.5
CC(=O)Nc1c2c3c(cccc3n(C)c1=O)C(=O)c1ccccc1-2	1.7	8.2	65.4*	16.8	-7.9	30.7*
SMILES	Fh CTSL1 inh	Apaf1 inhib	PAD4 FP inh	GSTO1 inh	TDP2 absorb	PAD4 confirm
COC(=O)[C@@H](Cc1ccccc1)N[C@H](/C=C/c1ccccc1)[C@@H](O)Cc1ccccc1	.	.	.	.	-9.2	.
Cc1ccc(S(=O)(=O)N(CC(=O)NCC2CCCO2)c2cccc([N+](=O)[O-])c2)cc1 (stereo not given)	6.4	-3.6	4.7	10.6	-0.4	.
COc1cccc(NC=C2C(=O)OC(C)(C)OC2=O)c1	3.3	-7.0	-0.8	1.2	-2.3	.
O=C(Nc1ccc(Br)cc1)OC1CC2CC1[C@H]1CCCCN1C2 (stereo not given in full)	.	.	.	.	5.5	.
C=CC[C@H]1c2ccccc2[C@H]2N3N=Cc4ccccc4[C@H]3[C@H](CCCC)C(=O)N2N1C(=O)NCc1ccccc1	.	.	.	.	5.0	.
COC(=O)c1ccc(C=NNC(=O)c2cc(-c3ccc(C)c(C)c3)n[nH]2)cc1	.	.	.	.	6.9	.
CC(=O)SCC(=O)N=c1sc2cc(F)ccc2n1C	-20.3	5.2	19.5*	-14.3	-4.3	19.1*
C#CCCC(=O)Nc1sc2c(c1-c1nc3ccccc3s1)CCN(C(C)C)C2	.	.	.	.	1.1	.
CCOc1ccc2nc(NC(=O)c3ccco3)sc2c1	0.0	2.3	16.7*	1.8	-21.8	13.1
CCN1CC2=C(OC(N)=C(C#N)C2c2ccccc2)/C(=C\c2ccccc2)C1 (stereo not given)	3.2	10.7	23.7*	0.4	3.3	18.8*
N#C/C(=C\c1cccnc1)C(=O)Nc1ccc(O)cc1F	-1.8	6.5	17.9*	-3.5	1.9	6.5
Cc1[nH]c(=S)c(C#N)c(-c2ccco2)c1C(=O)N(C)C	2.0	1.9	18.6*	6.3	3.2	11.7
CCCCCc1cccc2[nH]cc(-c3ccccc3)c12	.	.	.	.	-1.2	.
Cc1cc(C)c2c(c1)-c1c(ssc1=S)C(C)(C)N2C(=O)CN1C(=O)c2ccccc2C1=O	0.5	6.7	23.6*	-8.3	1.0	38.5*
CCn1c2ccccc2c2cc(NC(=O)COC(=O)c3cc(F)ccc3C)ccc21	.	.	.	.	0.6	.
CC(C)(C)c1ccc(C(=O)NCCOc2ccccc2)cc1	1.5	4.9	18.3*	-1.8	-5.3	2.6
CCC(=O)N(Cc1cc(=O)[nH]c2ccccc12)c1cccc(C)c1	0.8	11.9	45.5*	-3.8	-3.8	33.0*
O=C1NCCOC(=O)[C@@H](Cc2ccc(F)cc2)C/C=C\C[C@@H]1CC(=O)N(CCO)Cc1ccccc1	.	-2.3	19.5*	.	15.6	-2.2
CCCCN1C(=O)Nc2ccccc2S1=O (stereo not given)	-3.9	5.3	15.8*	13.2	5.8	10.3
CCC(=O)NC1=C(NC(C)c2ccccc2)C(=O)c2ccccc2C1=O (stereo not given)	1.2	4.5	-8.2	14.1	11.2	.
